ChEMBL document CHEMBL1155222, “Synthesis and anticancer activity of N-bis(trifluoromethyl)alkyl-N'-thiazolyl and N-bis(trifluoromethyl)alkyl-N'-benzothiazolyl ureas” (2009)
Activity calls are given as the source filed them. The rule behind the calls is not given here.

Key:
Format in all cases: functional
DU-145 = assay: Anticancer activity against human DU145 cells after 48 hrs by sulforhodamine B assay
How it was run: (§1)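 NCI 60-cell-line screen. Cells grown in RPMI 1640 with 5% FBS and 2 mM L-glutamine, plated at 5000–40,000 cells/well, and preincubated 24 h at 37 °C under 5% CO2. Compounds were taken from DMSO stocks and tested at five final concentrations, 10^-4 to 10^-8 M, for 48 h. Cells were TCA-fixed, stained with 0.4% SRB, and read at 515 nm. GI50, TGI and LC50 were derived as log molar values.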

MOLT-4 = assay: Anticancer activity against human MOLT4 cells after 48 hrs by sulforhodamine B assay; how it was run: as §1
ACHN = assay: Anticancer activity against human ACHN cells after 48 hrs by sulforhodamine B assay; how it was run: as §1
CAKI-1 = assay: Anticancer activity against human Caki1 cells after 48 hrs by sulforhodamine B assay; how it was run: as §1
U-251 = assay: Anticancer activity against human U251 cells after 48 hrs by sulforhodamine B assay
How it was run: (§2)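 NCI 60-cell-line panel; cells grown in RPMI 1640 with 5% FBS and 2 mM L-glutamine, plated at 5000–40,000 cells/well and preincubated 24 h at 37 °C, 5% CO2. Compounds came from DMSO stocks diluted in medium with gentamicin and were tested at five final concentrations, 10^-4 to 10^-8 M, for 48 h. Cells were fixed with TCA, stained with SRB and read at 515 nm. GI50, TGI and LC50 were derived as log molar values.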

A498 = assay: Anticancer activity against human A498 cells after 48 hrs by sulforhodamine B assay; how it was run: as §1
HCT-15 = assay: Anticancer activity against human HCT15 cells after 48 hrs by sulforhodamine B assay; how it was run: as §1
M14 = assay: Anticancer activity against human M14 cells after 48 hrs by sulforhodamine B assay; how it was run: as §1
RPMI8266 = assay: Anticancer activity against human RPMI8266 cells after 48 hrs by sulforhodamine B assay; how it was run: as §1
UACC-62 = assay: Anticancer activity against human UACC62 cells after 48 hrs by sulforhodamine B assay; how it was run: as §2
OVCAR-5 = assay: Anticancer activity against human OVCAR5 cells after 48 hrs by sulforhodamine B assay; how it was run: as §1
NCI-H522 = assay: Anticancer activity against human NCI-H522 cells after 48 hrs by sulforhodamine B assay; how it was run: as §1
NCI-H460 [1] = assay: Anticancer activity against human NCI-H460 cells after 48 hrs by sulforhodamine B assay; how it was run: as §1
NCI/ADR-RES = assay: Anticancer activity against human NCI/ADR-RES cells after 48 hrs by sulforhodamine B assay; how it was run: as §1
OVCAR-4 = assay: Anticancer activity against human OVCAR4 cells after 48 hrs by sulforhodamine B assay; how it was run: as §1
HOP-62 = assay: Anticancer activity against human HOP62 cells after 48 hrs by sulforhodamine B assay; how it was run: as §1
SF-295 = assay: Anticancer activity against human SF295 cells after 48 hrs by sulforhodamine B assay; how it was run: as §1
SN12C = assay: Anticancer activity against human SN12C cells after 48 hrs by sulforhodamine B assay; how it was run: as §2
SF-268 [2] = assay: Anticancer activity against human SF268 cells after 48 hrs by sulforhodamine B assay; how it was run: as §1
RXF 393 = assay: Anticancer activity against human RXF393 cells after 48 hrs by sulforhodamine B assay; how it was run: as §1
PC-3 = assay: Anticancer activity against human PC3 cells after 48 hrs by sulforhodamine B assay; how it was run: as §1
SK-OV-3 = assay: Anticancer activity against human SKOV3 cells after 48 hrs by sulforhodamine B assay; how it was run: as §1
NCI-H322M = assay: Anticancer activity against human NCI-H322M cells after 48 hrs by sulforhodamine B assay; how it was run: as §1
HL-60(TB) = assay: Anticancer activity against human HL-60(TB) cells after 48 hrs by sulforhodamine B assay
How it was run: (§3)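 NCI 60-cell-line screen. Cells were grown in RPMI 1640 with 5% FBS and 2 mM L-glutamine, seeded at 5000–40,000 cells/well and preincubated 24 h at 37 °C, 5% CO2. Compounds in DMSO were diluted in medium with gentamicin and tested at five concentrations (10^-4 to 10^-8 M) for 48 h. Cells were then fixed with TCA, stained with SRB and read at 515 nm.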

SK-MEL-5 = assay: Anticancer activity against human SK-MEL-5 cells after 48 hrs by sulforhodamine B assay; how it was run: as §1
SNB-75 = assay: Anticancer activity against human SNB75 cells after 48 hrs by sulforhodamine B assay; how it was run: as §2
TK-10 = assay: Anticancer activity against human TK10 cells after 48 hrs by sulforhodamine B assay; how it was run: as §2
EKVX = assay: Anticancer activity against human EKVX cells after 48 hrs by sulforhodamine B assay; how it was run: as §1
MCF7 [3] = assay: Anticancer activity against human MCF7 cells after 48 hrs by sulforhodamine B assay; how it was run: as §1
UO-31 = assay: Anticancer activity against human UO31 cells after 48 hrs by sulforhodamine B assay; how it was run: as §2
SNB-19 = assay: Anticancer activity against human SNB19 cells after 48 hrs by sulforhodamine B assay; how it was run: as §2
A549 = assay: Anticancer activity against human A549 cells after 48 hrs by sulforhodamine B assay; how it was run: as §1
UACC-257 = assay: Anticancer activity against human UACC257 cells after 48 hrs by sulforhodamine B assay; how it was run: as §2
COLO 205 = assay: Anticancer activity against human COLO205 cells after 48 hrs by sulforhodamine B assay; how it was run: as §1
LOX IMVI = assay: Anticancer activity against human LOXIMVI cells after 48 hrs by sulforhodamine B assay; how it was run: as §1
MDA-MB-231 = assay: Anticancer activity against human MDA-MB-231 cells after 48 hrs by sulforhodamine B assay; how it was run: as §1
IGROV-1 = assay: Anticancer activity against human IGROV1 cells after 48 hrs by sulforhodamine B assay; how it was run: as §1
HT-29 = assay: Anticancer activity against human HT-29 cells after 48 hrs by sulforhodamine B assay; how it was run: as §1
HOP-92 = assay: Anticancer activity against human HOP92 cells after 48 hrs by sulforhodamine B assay; how it was run: as §1
OVCAR-3 = assay: Anticancer activity against human OVCAR-3 cells after 48 hrs by sulforhodamine B assay; how it was run: as §1
Hs-578T = assay: Anticancer activity against human Hs 578T cells after 48 hrs by sulforhodamine B assay; how it was run: as §1
SW-620 = assay: Anticancer activity against human SW620 cells after 48 hrs by sulforhodamine B assay; how it was run: as §2
OVCAR-8 = assay: Anticancer activity against human OVCAR8 cells after 48 hrs by sulforhodamine B assay; how it was run: as §1
MDA-MB-435 = assay: Anticancer activity against human MDA-MB-435 cells after 48 hrs by sulforhodamine B assay; how it was run: as §1
K562 = assay: Anticancer activity against human K562 cells after 48 hrs by sulforhodamine B assay; how it was run: as §1
BT-549 = assay: Anticancer activity against human BT549 cells after 48 hrs by sulforhodamine B assay; how it was run: as §1
SK-MEL-28 = assay: Anticancer activity against human SK-MEL-28 cells after 48 hrs by sulforhodamine B assay; how it was run: as §1
Malme-3M = assay: Anticancer activity against human MALME-3M cells after 48 hrs by sulforhodamine B assay; how it was run: as §1
SR = assay: Anticancer activity against human SR cells after 48 hrs by sulforhodamine B assay; how it was run: as §2
CCRF-CEM = assay: Anticancer activity against human CCRF-CEM cells after 48 hrs by sulforhodamine B assay; how it was run: as §1
NCI-H226 = assay: Anticancer activity against human NCI-H226 cells after 48 hrs by sulforhodamine B assay; how it was run: as §1
T47D = assay: Anticancer activity against human T47D cells after 48 hrs by sulforhodamine B assay; how it was run: as §2
HCC 2998 = assay: Anticancer activity against human HCC2998 cells after 48 hrs by sulforhodamine B assay; how it was run: as §1
786-0 = assay: Anticancer activity against human 786-0 cells after 48 hrs by sulforhodamine B assay; how it was run: as §1
SK-MEL-2 = assay: Anticancer activity against human SK-MEL-2 cells after 48 hrs by sulforhodamine B assay; how it was run: as §1
HCT-116 = assay: Anticancer activity against human HCT116 cells after 48 hrs by sulforhodamine B assay; how it was run: as §1
SF-539 = assay: Anticancer activity against human SF539 cells after 48 hrs by sulforhodamine B assay; how it was run: as §1
KM12 = assay: Anticancer activity against human KM12 cells after 48 hrs by sulforhodamine B assay; how it was run: as §1
MDA-N = assay: Anticancer activity against human MDA-N cells after 48 hrs by sulforhodamine B assay; how it was run: as §1
NCI-H23 = assay: Anticancer activity against human NCI-H23 cells after 48 hrs by sulforhodamine B assay; how it was run: as §3
NCI-H460 [4] = assay: Anticancer activity against human NCI-H460 cells assessed as cell growth at 100 uM after 48 hrs by Alamar blue assay relative to control; conditions: NCI-H460, 48 h, read-out: Activity
How it was run: (§4)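 NCI one-dose pre-test on MCF7, NCI-H460 and SF-268. Cells were inoculated and preincubated, then exposed to a single 10^-4 M concentration for 48 h. End-point was alamar blue. Results are percent growth versus untreated control cells, with negative values indicating cell kill.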

SF-268 [5] = assay: Anticancer activity against human SF268 cells assessed as cell growth at 100 uM after 48 hrs by Alamar blue assay relative to control; conditions: SF-268, 48 h, read-out: Activity; how it was run: as §4
MCF7 [6] = assay: Anticancer activity against human MCF7 cells assessed as cell growth at 100 uM after 48 hrs by Alamar blue assay relative to control; conditions: MCF7, 48 h, read-out: Activity; how it was run: as §4

## FC(F)(F)C(=Cc1nc2ccccc2s1)C(F)(F)F
DU-145
  logGI50: inactive
MOLT-4
  logGI50: inactive
ACHN
  logGI50: inactive
CAKI-1
  logGI50: inactive
U-251
  logGI50: inactive
A498
  logGI50: inactive
HCT-15
  logGI50: inactive
M14
  logGI50: inactive
RPMI8266
  logGI50: inactive
UACC-62
  logGI50: inactive
OVCAR-5
  logGI50: inactive
NCI-H522
  logGI50: inactive
NCI-H460 [1]
  logGI50: inactive
NCI/ADR-RES
  logGI50: inactive
OVCAR-4
  logGI50: inactive
HOP-62
  logGI50: inactive
SF-295
  logGI50: inactive
SN12C
  logGI50: inactive
SF-268 [2]
  logGI50: inactive
RXF 393
  logGI50: inactive
PC-3
  logGI50: inactive
SK-OV-3
  logGI50: inactive
NCI-H322M
  logGI50: inactive
HL-60(TB)
  logGI50: inactive
SK-MEL-5
  logGI50: inactive
SNB-75
  logGI50: inactive
TK-10
  logGI50: inactive
EKVX
  logGI50: inactive
MCF7 [3]
  logGI50: inactive
UO-31
  logGI50: inactive
SNB-19
  logGI50: inactive
A549
  logGI50: inactive
UACC-257
  logGI50: inactive
COLO 205
  logGI50: inactive
LOX IMVI
  logGI50: inactive
MDA-MB-231
  logGI50: inactive
IGROV-1
  logGI50: inactive
HT-29
  logGI50: inactive
HOP-92
  logGI50: inactive
OVCAR-3
  logGI50: inactive
Hs-578T
  logGI50: inactive
SW-620
  logGI50: inactive
OVCAR-8
  logGI50: inactive
MDA-MB-435
  logGI50: inactive
K562
  logGI50: inactive
BT-549
  logGI50: inactive
SK-MEL-28
  logGI50: inactive
Malme-3M
  logGI50: inactive
SR
  logGI50: inactive
CCRF-CEM
  logGI50: inactive
NCI-H226
  logGI50: inactive
T47D
  logGI50: inactive
HCC 2998
  logGI50: inactive
786-0
  logGI50: inactive
SK-MEL-2
  logGI50: inactive
HCT-116
  logGI50: inactive
SF-539
  logGI50: inactive
KM12
  logGI50: inactive
MDA-N
  logGI50: inactive
NCI-H23
  logGI50: inactive

## CC(NC(=O)Nc1nccs1)(C(F)(F)F)C(F)(F)F
NCI-H460 [4]
  growth at 100 µM: 49%
SF-268 [5]
  growth at 100 µM: 74%
MCF7 [6]
  growth at 100 µM: 59%
